From ChEMBL document CHEMBL3784976 (J Med Chem, 2016)
pIC50: −log10 of the molar value. Calls of active or inactive are those of the source. The rule behind the calls is not given here.

Assays:
[1] = Fraction unbound in rat plasma; assay type: ADME, cell-free
[2] = molecular target: Alpha-2A adrenergic receptor (Homo sapiens) (UniProt P08913); assay: Displacement of [3H]RX-821002 from human recombinant adrenergic alpha2A expressed in CHO cells assessed as remaining radioligand binding at 10 uM after 60 mins by scintillation counting method relative to control; assay type: cell-based
Chain of Alpha-2A adrenergic receptor (Homo sapiens) (P08913 whole entry): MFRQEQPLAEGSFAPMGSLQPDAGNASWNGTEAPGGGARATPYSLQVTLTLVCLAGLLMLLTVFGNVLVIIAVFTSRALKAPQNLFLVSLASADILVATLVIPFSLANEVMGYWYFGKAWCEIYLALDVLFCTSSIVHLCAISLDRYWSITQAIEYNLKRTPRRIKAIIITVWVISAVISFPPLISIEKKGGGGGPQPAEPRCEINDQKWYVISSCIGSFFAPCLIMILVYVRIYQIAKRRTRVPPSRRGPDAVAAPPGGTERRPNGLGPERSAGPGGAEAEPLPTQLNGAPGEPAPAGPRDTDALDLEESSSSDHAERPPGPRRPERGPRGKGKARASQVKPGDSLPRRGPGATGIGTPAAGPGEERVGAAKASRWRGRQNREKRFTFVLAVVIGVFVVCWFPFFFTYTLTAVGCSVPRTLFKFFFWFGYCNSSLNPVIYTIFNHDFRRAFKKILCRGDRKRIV

[3] = molecular target: 5-hydroxytryptamine receptor 1A (Homo sapiens) (UniProt P08908); assay: Displacement of [3H]8-OH-DPAT from human recombinant 5HT1A receptor expressed in HEK293 cells assessed as remaining radioligand binding at 10 uM after 60 mins by scintillation counting method relative to control; assay type: cell-based
[4] = system: Jurkat; assay: Displacement of [3H]DTG from sigma receptor in human Jurkat cells assessed as remaining radioligand binding at 10 uM after 120 mins by scintillation counting method relative to control; assay type: cell-based
[5] = molecular target: Beta-1 adrenergic receptor (Homo sapiens) (UniProt P08588); assay: Displacement of (-)-[3H]CGP-12177 from human recombinant adrenergic beta1 receptor expressed in HEK293 cells assessed as remaining radioligand binding at 10 uM after 60 mins by scintillation counting method relative to control; assay type: cell-based
[6] = species on record: Rattus norvegicus; assay: Displacement of [3H]PK-11195 from benzodiazepine receptor in rat heart assessed as remaining radioligand binding at 10 uM after 15 mins by scintillation counting method relative to control
[7] = molecular target: Adenosine receptor A2a (Homo sapiens) (UniProt P29274); assay: Displacement of [3H]CGS-21680 from human recombinant adenosine A2A receptor expressed in HEK293 cells assessed as remaining radioligand binding at 10 uM after 120 mins by scintillation counting method relative to control; assay type: cell-based
Chain of Adenosine receptor A2a (Homo sapiens) (P29274 whole entry): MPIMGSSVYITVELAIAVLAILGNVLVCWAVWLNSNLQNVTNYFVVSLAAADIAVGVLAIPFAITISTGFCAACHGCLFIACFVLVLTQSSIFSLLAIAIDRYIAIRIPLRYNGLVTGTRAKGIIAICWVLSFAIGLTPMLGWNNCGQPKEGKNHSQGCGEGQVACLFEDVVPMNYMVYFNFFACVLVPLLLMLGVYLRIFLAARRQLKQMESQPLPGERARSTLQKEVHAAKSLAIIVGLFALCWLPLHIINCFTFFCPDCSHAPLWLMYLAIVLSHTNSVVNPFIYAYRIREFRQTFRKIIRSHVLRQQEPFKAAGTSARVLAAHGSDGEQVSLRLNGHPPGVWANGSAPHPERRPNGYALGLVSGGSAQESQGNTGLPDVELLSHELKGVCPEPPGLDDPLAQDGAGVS

[8] = molecular target: T1, Transient receptor potential cation channel subfamily A member 1 (Homo sapiens, UniProt O75762); assay: Antagonist activity at human TRPA1 expressed in tetracycline-inducible T-REx expression system transfected CHO cells assessed as inhibition of AITC-induced Ca2+ influx preincubated for 2 mins followed by AITC addition measured for 2 mins by Fluo-4 dye based FLIPR assay; assay type: cell-based
T1 sequence (O75762 whole entry): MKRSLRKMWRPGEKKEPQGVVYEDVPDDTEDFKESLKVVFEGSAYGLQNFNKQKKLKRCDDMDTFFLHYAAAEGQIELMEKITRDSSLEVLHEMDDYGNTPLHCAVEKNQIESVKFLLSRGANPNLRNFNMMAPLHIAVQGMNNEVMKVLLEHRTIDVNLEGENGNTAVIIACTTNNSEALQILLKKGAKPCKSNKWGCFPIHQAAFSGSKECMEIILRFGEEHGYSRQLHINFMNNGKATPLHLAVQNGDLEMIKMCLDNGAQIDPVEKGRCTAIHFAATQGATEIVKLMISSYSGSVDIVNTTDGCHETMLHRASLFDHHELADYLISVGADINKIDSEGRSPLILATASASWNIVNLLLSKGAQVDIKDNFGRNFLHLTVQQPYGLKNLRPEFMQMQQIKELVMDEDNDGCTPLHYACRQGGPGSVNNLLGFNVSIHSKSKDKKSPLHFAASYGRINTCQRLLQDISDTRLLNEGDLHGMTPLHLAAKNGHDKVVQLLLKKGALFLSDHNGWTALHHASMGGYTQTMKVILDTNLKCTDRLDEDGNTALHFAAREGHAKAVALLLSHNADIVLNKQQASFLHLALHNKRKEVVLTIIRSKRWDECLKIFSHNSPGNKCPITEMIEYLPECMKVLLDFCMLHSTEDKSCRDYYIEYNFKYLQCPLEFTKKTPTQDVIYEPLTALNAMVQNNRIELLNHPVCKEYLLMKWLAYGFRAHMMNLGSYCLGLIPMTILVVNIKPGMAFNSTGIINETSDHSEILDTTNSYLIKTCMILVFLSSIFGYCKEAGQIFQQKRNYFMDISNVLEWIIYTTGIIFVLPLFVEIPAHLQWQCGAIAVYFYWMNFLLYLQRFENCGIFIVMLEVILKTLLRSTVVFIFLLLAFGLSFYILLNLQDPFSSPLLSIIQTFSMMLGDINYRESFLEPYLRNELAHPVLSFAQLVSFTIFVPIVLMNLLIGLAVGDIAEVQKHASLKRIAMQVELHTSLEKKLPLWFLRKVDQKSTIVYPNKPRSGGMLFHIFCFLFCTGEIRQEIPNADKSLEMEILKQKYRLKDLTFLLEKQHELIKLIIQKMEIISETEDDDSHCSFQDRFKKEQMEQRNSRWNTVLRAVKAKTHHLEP

[9] = molecular target: Transient receptor potential cation channel subfamily A member 1 (Rattus norvegicus, UniProt Q6RI86); assay: Antagonist activity at rat TRPA1 expressed in tetracycline-inducible T-REx expression system transfected CHO cells assessed as inhibition of AITC-induced Ca2+ influx preincubated for 2 mins followed by AITC addition measured for 2 mins by Fluo-4 dye based FLIPR assay; assay type: cell-based
[10] = Apparent intrinsic clearance in human liver microsomes; assay type: ADME; conditions: read-out: CLH(app)
[11] = molecular target: Sodium-dependent dopamine transporter (Homo sapiens) (UniProt Q01959); assay: Displacement of [3H]BTCP from human recombinant dopamine transporter expressed in CHO cells assessed as remaining radioligand binding at 10 uM after 120 mins by scintillation counting method relative to control; assay type: cell-based
Chain of Sodium-dependent dopamine transporter (Homo sapiens) (Q01959 whole entry): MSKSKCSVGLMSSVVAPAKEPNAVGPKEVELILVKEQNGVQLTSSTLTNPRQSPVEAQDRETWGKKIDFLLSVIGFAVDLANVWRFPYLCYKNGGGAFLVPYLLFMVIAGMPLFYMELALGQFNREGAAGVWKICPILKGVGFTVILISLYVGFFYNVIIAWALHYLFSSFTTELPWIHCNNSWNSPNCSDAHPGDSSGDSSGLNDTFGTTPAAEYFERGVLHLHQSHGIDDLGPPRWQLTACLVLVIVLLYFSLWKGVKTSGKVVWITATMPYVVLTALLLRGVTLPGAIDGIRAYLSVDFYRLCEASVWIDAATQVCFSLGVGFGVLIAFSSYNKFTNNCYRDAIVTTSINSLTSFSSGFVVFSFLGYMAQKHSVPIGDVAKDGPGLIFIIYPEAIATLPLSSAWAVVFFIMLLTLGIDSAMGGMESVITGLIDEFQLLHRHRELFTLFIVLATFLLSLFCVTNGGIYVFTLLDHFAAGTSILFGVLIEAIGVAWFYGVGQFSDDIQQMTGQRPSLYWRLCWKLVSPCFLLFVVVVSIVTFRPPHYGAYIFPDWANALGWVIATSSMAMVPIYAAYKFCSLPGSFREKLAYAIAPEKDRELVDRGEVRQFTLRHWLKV

[12] = molecular target: Urotensin-2 receptor (Homo sapiens) (UniProt Q9UKP6); assay: Displacement of [125I]urotensin-2 from human recombinant urotensin-2 receptor expressed in CHO cells assessed as remaining radioligand binding at 10 uM after 120 mins by scintillation counting method relative to control; assay type: cell-based
[13] = molecular target: Beta-2 adrenergic receptor (Homo sapiens) (UniProt P07550); assay: Displacement of (-)-[3H]CGP-12177 from human recombinant adrenergic beta2 receptor expressed in CHO cells assessed as remaining radioligand binding at 10 uM after 120 mins by scintillation counting method relative to control; assay type: cell-based
Chain of Beta-2 adrenergic receptor (Homo sapiens) (P07550 whole entry, looked up): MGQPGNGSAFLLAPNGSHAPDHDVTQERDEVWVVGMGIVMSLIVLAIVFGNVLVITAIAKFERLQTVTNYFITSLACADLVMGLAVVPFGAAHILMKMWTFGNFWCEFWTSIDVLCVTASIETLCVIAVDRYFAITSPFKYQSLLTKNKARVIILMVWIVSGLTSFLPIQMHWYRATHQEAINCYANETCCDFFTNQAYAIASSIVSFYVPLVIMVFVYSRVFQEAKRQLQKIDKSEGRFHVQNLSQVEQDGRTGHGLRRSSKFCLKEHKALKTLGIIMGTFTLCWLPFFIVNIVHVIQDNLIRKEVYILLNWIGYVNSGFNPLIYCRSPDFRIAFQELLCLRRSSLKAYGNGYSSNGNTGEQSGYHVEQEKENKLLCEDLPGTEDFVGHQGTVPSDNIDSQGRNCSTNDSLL

[14] = molecular target: Muscarinic acetylcholine receptor M1 (Homo sapiens) (UniProt P11229); assay: Displacement of [3H]pirenzepine from human recombinant muscarinic M1 receptor expressed in CHO cells assessed as remaining radioligand binding at 10 uM after 60 mins by scintillation counting method relative to control; assay type: cell-based
[15] = molecular target: T1, Transient receptor potential cation channel subfamily A member 1; assay: Antagonist activity at human TRPA1 expressed in tetracycline-inducible T-REx expression system transfected CHO cells assessed as inhibition of AITC-induced 45Ca2+ uptake preincubated for 1 min followed by AITC addition measured after 12 mins; assay type: cell-based
[16] = Volume of distribution at steady state in rat at 0.5 mg/kg, iv as single dose; assay type: ADME, organism-based; conditions: in vivo, read-out: Vdss
Method in brief: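 Single intravenous dose of 0.5 mg/kg given to rats, formulated in 100% DMSO.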

[17] = Apparent permeability from apical to basolateral side in MDCK cells expressing control vector after 120 mins by LC-MS/MS analysis; assay type: ADME, cell-based, Canis lupus familiaris; conditions: dog
[18] = molecular target: Transient receptor potential cation channel subfamily V member 4 (Homo sapiens) (UniProt Q9HBA0); assay: Antagonist activity at human TRPV4 expressed in tetracycline-inducible T-REx expression system transfected CHO cells assessed as inhibition of 4alpha-PDD-induced Ca2+ influx up to 10 uM preincubated for 2.5 mins followed by 4alpha-PDD addition measured for 1 min by luminescence assay; assay type: cell-based
Chain of Transient receptor potential cation channel subfamily V member 4 (Homo sapiens) (Q9HBA0 whole entry): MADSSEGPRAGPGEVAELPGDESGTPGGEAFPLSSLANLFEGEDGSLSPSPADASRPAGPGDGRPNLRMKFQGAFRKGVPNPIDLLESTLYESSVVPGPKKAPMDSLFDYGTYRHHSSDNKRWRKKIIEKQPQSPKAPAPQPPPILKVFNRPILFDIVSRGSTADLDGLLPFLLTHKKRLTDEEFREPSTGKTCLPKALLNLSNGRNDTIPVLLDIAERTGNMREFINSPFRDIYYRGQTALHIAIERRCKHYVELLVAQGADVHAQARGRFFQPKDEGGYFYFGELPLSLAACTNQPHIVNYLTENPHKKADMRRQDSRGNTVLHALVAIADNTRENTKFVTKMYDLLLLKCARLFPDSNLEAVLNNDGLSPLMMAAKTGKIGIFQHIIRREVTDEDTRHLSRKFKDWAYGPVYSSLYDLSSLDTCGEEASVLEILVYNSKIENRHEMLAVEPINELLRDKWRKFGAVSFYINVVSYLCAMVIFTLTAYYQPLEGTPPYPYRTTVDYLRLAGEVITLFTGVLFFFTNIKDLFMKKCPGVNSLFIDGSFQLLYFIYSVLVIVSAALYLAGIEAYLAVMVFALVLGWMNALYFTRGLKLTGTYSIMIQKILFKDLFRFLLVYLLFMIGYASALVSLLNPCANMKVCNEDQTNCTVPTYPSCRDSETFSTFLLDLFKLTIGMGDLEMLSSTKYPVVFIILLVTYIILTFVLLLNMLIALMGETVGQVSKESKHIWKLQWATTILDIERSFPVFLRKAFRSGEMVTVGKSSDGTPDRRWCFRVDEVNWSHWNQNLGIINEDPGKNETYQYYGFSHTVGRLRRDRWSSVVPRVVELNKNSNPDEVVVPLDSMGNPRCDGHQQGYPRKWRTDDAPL

[19] = system: Rattus norvegicus; assay: Antinociceptive activity in po dosed Harlan Sprague-Dawley rat assessed as inhibition of AITC-induced paw flinches pretreated for 1 hr followed by AITC injection measured for 1 min post injection; assay type: functional, organism-based
Method in brief: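 Rats were dosed orally with vehicle (2% HPMC/1% Tween-80) or antagonist at 1, 3, 10 or 30 mg/kg. After 1 h, 0.1% AITC was injected into the left ventral hind paw. Flinching was recorded over the first minute post-injection. Unbound plasma concentrations were measured at 1 h (n = 8 per dose).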

[20] = system: Plasma; assay: Unbound plasma concentration in Harlan Sprague-Dawley rat model of AITC-induced flinching at 1 mg/kg, po at 1 hr; assay type: ADME, organism-based; conditions: in vivo
Method in brief: (§1)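 Rats were given vehicle (2% HPMC/1% Tween-80) or compound orally at 1, 3, 10 or 30 mg/kg. After 1 h, 0.1% AITC was injected into one left ventral hind paw, and nocifensive flinching was recorded over the first minute. Unbound plasma concentration was measured at 1 h, n = 8 per dose. In vivo IC50/IC90 came from the exposure–response relationship across individual animals.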

[21] = system: Plasma; assay: Unbound plasma concentration in Harlan Sprague-Dawley rat model of AITC-induced flinching at 30 mg/kg, po at 1 hr; assay type: ADME, organism-based; conditions: in vivo; method in brief: as §1
[22] = system: Rattus norvegicus; assay: In vivo inhibition of TRPA1 in Harlan Sprague-Dawley rat model of AITC-induced flinching assessed as unbound plasma concentration based IC50; assay type: functional, organism-based; method in brief: as §1
[23] = molecular target: C-C chemokine receptor type 2 (Homo sapiens) (UniProt P41597); assay: Displacement of [125I]MCP-1 from human recombinant CCR2 expressed in HEK293 cells assessed as remaining radioligand binding at 10 uM after 60 mins by scintillation counting method relative to control; assay type: cell-based
[24] = molecular target: 5-hydroxytryptamine receptor 5A (Homo sapiens) (UniProt P47898); assay: Displacement of [3H]LSD from human recombinant 5HT5A receptor expressed in HEK293 cells assessed as remaining radioligand binding at 10 uM after 120 mins by scintillation counting method relative to control; assay type: cell-based
[25] = molecular target: 5-hydroxytryptamine receptor 4 (Homo sapiens) (UniProt Q13639); assay: Displacement of [3H]GR-113808 from human recombinant 5HT4E receptor expressed in CHO cells assessed as remaining radioligand binding at 10 uM after 60 mins by scintillation counting method relative to control; assay type: cell-based
Chain of 5-hydroxytryptamine receptor 4 (Homo sapiens) (Q13639 whole entry): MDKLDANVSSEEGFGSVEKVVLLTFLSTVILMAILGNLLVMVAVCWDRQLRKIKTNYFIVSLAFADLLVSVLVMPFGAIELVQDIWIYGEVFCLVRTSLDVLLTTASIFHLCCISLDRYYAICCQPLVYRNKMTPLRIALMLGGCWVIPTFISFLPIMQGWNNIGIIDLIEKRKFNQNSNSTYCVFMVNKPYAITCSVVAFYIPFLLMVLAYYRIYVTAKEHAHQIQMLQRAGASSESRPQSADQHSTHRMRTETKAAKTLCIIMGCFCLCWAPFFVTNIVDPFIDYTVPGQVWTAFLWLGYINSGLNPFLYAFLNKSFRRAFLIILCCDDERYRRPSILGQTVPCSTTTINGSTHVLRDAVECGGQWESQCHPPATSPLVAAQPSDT

[26] = molecular target: 5-hydroxytryptamine receptor 6 (Homo sapiens) (UniProt P50406); assay: Displacement of [3H]LSD from human recombinant 5HT6 receptor expressed in CHO cells assessed as remaining radioligand binding at 10 uM after 120 mins by scintillation counting method relative to control; assay type: cell-based
Chain of 5-hydroxytryptamine receptor 6 (Homo sapiens) (P50406 whole entry): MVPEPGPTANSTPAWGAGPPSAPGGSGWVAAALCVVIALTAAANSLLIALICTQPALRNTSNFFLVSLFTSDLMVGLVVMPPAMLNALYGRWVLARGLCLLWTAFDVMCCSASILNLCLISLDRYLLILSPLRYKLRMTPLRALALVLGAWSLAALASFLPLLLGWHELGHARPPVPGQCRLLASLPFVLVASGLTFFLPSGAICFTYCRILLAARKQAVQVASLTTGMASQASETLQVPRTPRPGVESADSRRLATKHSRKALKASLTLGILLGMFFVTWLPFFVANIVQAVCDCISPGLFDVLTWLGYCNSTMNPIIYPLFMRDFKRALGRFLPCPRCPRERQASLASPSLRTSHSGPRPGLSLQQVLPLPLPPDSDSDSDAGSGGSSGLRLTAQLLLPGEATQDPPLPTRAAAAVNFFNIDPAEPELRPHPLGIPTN

fraction unbound [1]: 0.289 | Activity [2]: > 77% | Activity [3]: > 77% | Activity [5]: > 77% | Activity [6]: > 77% | Activity [7]: > 77% | pIC50 [8]: 7.70 | pIC50 [9]: 7.70 | microsomal CLint [10]: < 14 µL/min/mg | Activity [11]: > 77% | Activity [12]: > 77% | Activity [13]: > 77% | Activity [14]: > 77% | pIC50 [15]: 6.88 | Vd [16]: 1.7 L/kg | Papp A→B at 2 h [17]: 44.5 ×10⁻⁶ cm/s | inhibition [18]: inactive | Cp(f) [20]: 51 nM | Cp(f) [21]: 2200 nM | pIC50 [22]: 6.46 | Activity [23]: > 77% | Activity [24]: > 77% | Activity [25]: > 77% | Activity [26]: > 77%
SMILES: Cn1cnc2ncn(Cc3nc(CCc4ccc(Cl)cc4)no3)c(=O)c21
Activity [4]: > 77% | inhibition [19]: Dose-dependent effect
